Laboratory results published in ChEMBL document CHEMBL1155415, “Synthesis, characterization, and in vitro antimicrobial activities of 5-alkenyl/hydroxyalkenyl-2-phenylamine-1,3,4-oxadiazoles and thiadiazoles” (2010).
≈ marks a conversion by molar mass, not a printed value.

Key:
Assay type in all cases: functional
Aspergillus fumigatus [1] = test: Ratio of MFC to MIC for Aspergillus fumigatus
How it was run: (§1)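 MFC: 0.1 ml from each MIC tube was spread on agar and colonies were counted after 48 h at 35 °C. MFC is the lowest concentration killing 99.9% of the inoculum. The MFC/MIC ratio was then calculated to classify activity as fungistatic or fungicidal.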

Staphylococcus aureus [2] = test: Antibacterial activity against Staphylococcus aureus ATCC 25923 after 18 to 24 hrs
Pseudomonas aeruginosa [3] = test: Antibacterial activity against Pseudomonas aeruginosa ATCC 27853 after 18 to 24 hrs
Candida albicans [4] = test: Antifungal activity against Candida albicans after 48 hrs by two fold dilution technique
How it was run: (§2)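 Broth MIC. Broth with log two-fold serial dilutions of compound was inoculated with about 1.6 × 10⁴–6 × 10⁴ c.f.u./ml of fungus and incubated 48 h at 35 °C. MIC is the lowest concentration arresting fungal growth.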

Staphylococcus aureus [5] = test: Antibacterial activity against Staphylococcus aureus ATCC 25923 after 24 hrs by disc diffusion method
How it was run: (§3)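 Agar disc diffusion. A standard inoculum of […] c.f.u./ml (0.5 McFarland) was spread evenly on agar. 6 mm Whatman no. 1 paper discs, dry-heat sterilized (140 °C, 1 h), were soaked in test compound and placed on nutrient agar. Plates were inverted and incubated 24 h at 37 °C. Read-out: diameter of the inhibition zone.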

Klebsiella pneumoniae [6] = test: Antibacterial activity against Klebsiella pneumoniae after 18 to 24 hrs
Streptococcus pyogenes [7] = test: Antibacterial activity against Streptococcus pyogenes after 24 hrs by disc diffusion method; how it was run: as §3
[8] = test system: Trichophyton mentagrophytes; test: Ratio of MFC to MIC for Trichophyton mentagrophytes; how it was run: as §1
Candida albicans [9] = test: Antifungal activity against Candida albicans after 48 hrs by disk diffusion method
How it was run: (§4)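 Agar well diffusion with compounds in DMSO. The dish was lawned with a saline spore suspension, excess decanted, and dried 1 h at 37 °C. Wells were punched. Read-out: inhibition zone in mm. Griseofulvin served as standard and DMSO as negative control.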

Escherichia coli [10] = test: Antibacterial activity against Escherichia coli ATCC 25922 after 18 to 24 hrs
Streptococcus pyogenes [11] = test: Antibacterial activity against Streptococcus pyogenes after 24 hrs by two fold dilution technique
How it was run: (§5)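 Broth dilution MIC. Nutrient broth held log two-fold serial dilutions of compound and was inoculated with about 5 × 10⁵ c.f.u./ml of actively dividing bacteria. Incubation was 24 h at 37 °C, with growth checked visually and spectrophotometrically. MIC is the lowest concentration arresting growth.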

Staphylococcus aureus [12] = test: Antibacterial activity against Staphylococcus aureus ATCC 25923 after 24 hrs by two fold dilution technique; details: ATCC 25923, 24 h; how it was run: as §5
Talaromyces marneffei [13] = test: Ratio of MFC to MIC for Penicillium marneffei; how it was run: as §1
Klebsiella pneumoniae [14] = test: Antibacterial activity against Klebsiella pneumoniae after 24 hrs by disc diffusion method; how it was run: as §3
[15] = test system: Trichophyton mentagrophytes; test: Antifungal activity against Trichophyton mentagrophytes after 48 hrs by two fold dilution technique; how it was run: as §2
Pseudomonas aeruginosa [16] = test: Antibacterial activity against Pseudomonas aeruginosa ATCC 27853 after 24 hrs by disc diffusion method; how it was run: as §3
Pseudomonas aeruginosa [17] = test: Antibacterial activity against Pseudomonas aeruginosa ATCC 27853 after 24 hrs by two fold dilution technique; details: ATCC 27853, 24 h; how it was run: as §5
Klebsiella pneumoniae [18] = test: Antibacterial activity against Klebsiella pneumoniae after 24 hrs by two fold dilution technique; how it was run: as §5
Talaromyces marneffei [19] = test: Antifungal activity against Penicillium marneffei after 48 hrs by two fold dilution technique; how it was run: as §2
Talaromyces marneffei [20] = test: Antifungal activity against Penicillium marneffei after 48 hrs by disk diffusion method; how it was run: as §4
Aspergillus fumigatus [21] = test: Antifungal activity against Aspergillus fumigatus after 48 hrs by disk diffusion method; how it was run: as §4
Candida albicans [22] = test: Ratio of MFC to MIC for Candida albicans; how it was run: as §1
[23] = test system: Trichophyton mentagrophytes; test: Antifungal activity against Trichophyton mentagrophytes after 48 hrs by disk diffusion method; how it was run: as §4
Escherichia coli [24] = test: Antibacterial activity against Escherichia coli ATCC 25922 after 24 hrs by disc diffusion method; how it was run: as §3
Streptococcus pyogenes [25] = test: Antibacterial activity against Streptococcus pyogenes after 18 to 24 hrs
Aspergillus fumigatus [26] = test: Antifungal activity against Aspergillus fumigatus after 48 hrs by two fold dilution technique; how it was run: as §2
Escherichia coli [27] = test: Antibacterial activity against Escherichia coli ATCC 25922 after 24 hrs by two fold dilution technique; details: ATCC 25922, 24 h; how it was run: as §5

MIC (Candida albicans [4]) | MIC [15] | MIC (Talaromyces marneffei [19]) | MIC (Aspergillus fumigatus [26]) | Compound | Ratio (Aspergillus fumigatus [1]) | MBC (Staphylococcus aureus [2]) | MBC (Pseudomonas aeruginosa [3]) | MFC (Candida albicans [4]) | diameter of the inhibition zone (DIZ) (Staphylococcus aureus [5]) | MBC (Klebsiella pneumoniae [6]) | diameter of the inhibition zone (DIZ) (Streptococcus pyogenes [7]) | diameter of the inhibition zone (DIZ) (Candida albicans [9]) | Ratio (Talaromyces marneffei [13]) | MFC [15] | MFC (Talaromyces marneffei [19]) | diameter of the inhibition zone (DIZ) (Talaromyces marneffei [20]) | diameter of the inhibition zone (DIZ) (Aspergillus fumigatus [21]) | Ratio (Candida albicans [22]) | diameter of the inhibition zone (DIZ) [23] | MFC (Aspergillus fumigatus [26]) | other results
25 mg/L (≈ 58.2 µM) | 25 mg/L (≈ 58.2 µM) | 25 mg/L (≈ 58.2 µM) | 25 mg/L (≈ 58.2 µM) | CCCCC/C=C\CCC(O)CCCCCCCc1nnc(Nc2ccccc2)s1 (stereo not drawn) | 2 | 12.5 mg/L (≈ 29.1 µM) | 25 mg/L (≈ 58.2 µM) | 50 mg/L (≈ 116 µM) | 20.8 mm | 6.25 mg/L (≈ 14.5 µM) | 21.1 mm | 24.9 mm | 4 | 100 mg/L (≈ 233 µM) | 100 mg/L (≈ 233 µM) | 15.2 mm | 21.8 mm | 2 | 19 mm | 50 mg/L (≈ 116 µM) | Ratio [8]: 4; MBC (Escherichia coli [10]): 12.5 mg/L (≈ 29.1 µM); MIC (Streptococcus pyogenes [11]): 6.25 mg/L (≈ 14.5 µM); MIC (Staphylococcus aureus [12]): 6.25 mg/L (≈ 14.5 µM); diameter of the inhibition zone (DIZ) (Klebsiella pneumoniae [14]): 19.9 mm; diameter of the inhibition zone (DIZ) (Pseudomonas aeruginosa [16]): 25.9 mm; MIC (Pseudomonas aeruginosa [17]): 6.25 mg/L (≈ 14.5 µM); MIC (Klebsiella pneumoniae [18]): 6.25 mg/L (≈ 14.5 µM); diameter of the inhibition zone (DIZ) (Escherichia coli [24]): 22.9 mm; MBC (Streptococcus pyogenes [25]): 25 mg/L (≈ 58.2 µM); MIC (Escherichia coli [27]): 6.25 mg/L (≈ 14.5 µM)
25.5 mg/L (≈ 80.8 µM) | 25 mg/L (≈ 79.2 µM) | 25 mg/L (≈ 79.2 µM) | 25 mg/L (≈ 79.2 µM) | C=CCCCCCCCCc1nnc(Nc2ccccc2)s1 | 4 | 25 mg/L (≈ 79.2 µM) | 25 mg/L (≈ 79.2 µM) | 50 mg/L (≈ 158 µM) | 13.1 mm | 50 mg/L (≈ 158 µM) | 13.5 mm | 19.5 mm | 4 | 50 mg/L (≈ 158 µM) | 100 mg/L (≈ 317 µM) | 10.2 mm | 16.5 mm | 2 | 14.1 mm | 100 mg/L (≈ 317 µM) | Ratio [8]: 2; MBC (Escherichia coli [10]): 100 mg/L (≈ 317 µM); MIC (Streptococcus pyogenes [11]): 25 mg/L (≈ 79.2 µM); MIC (Staphylococcus aureus [12]): 12.5 mg/L (≈ 39.6 µM); diameter of the inhibition zone (DIZ) (Klebsiella pneumoniae [14]): 12.8 mm; diameter of the inhibition zone (DIZ) (Pseudomonas aeruginosa [16]): 17.2 mm; MIC (Pseudomonas aeruginosa [17]): 12.5 mg/L (≈ 39.6 µM); MIC (Klebsiella pneumoniae [18]): 25 mg/L (≈ 79.2 µM); diameter of the inhibition zone (DIZ) (Escherichia coli [24]): 15.2 mm; MBC (Streptococcus pyogenes [25]): 50 mg/L (≈ 158 µM); MIC (Escherichia coli [27]): 25 mg/L (≈ 79.2 µM)
12.5 mg/L (≈ 29.1 µM) | 12.5 mg/L (≈ 29.1 µM) | 25 mg/L (≈ 58.2 µM) | 12.5 mg/L (≈ 29.1 µM) | CCCCCCC(O)C/C=C\CCCCCCCc1nnc(Nc2ccccc2)s1 (stereo not drawn) | 4 | 12.5 mg/L (≈ 29.1 µM) | 12.5 mg/L (≈ 29.1 µM) | 25 mg/L (≈ 58.2 µM) | 21.6 mm | 6.25 mg/L (≈ 14.5 µM) | 22.9 mm | 25.1 mm | 2 | 25 mg/L (≈ 58.2 µM) | 50 mg/L (≈ 116 µM) | 15.1 mm | 22.4 mm | 2 | 18.9 mm | 50 mg/L (≈ 116 µM) | MBC (Escherichia coli [10]): 12.5 mg/L (≈ 29.1 µM); MIC (Streptococcus pyogenes [11]): 6.25 mg/L (≈ 14.5 µM); MIC (Staphylococcus aureus [12]): 6.25 mg/L (≈ 14.5 µM); diameter of the inhibition zone (DIZ) (Klebsiella pneumoniae [14]): 22.7 mm; diameter of the inhibition zone (DIZ) (Pseudomonas aeruginosa [16]): 29.2 mm; MIC (Pseudomonas aeruginosa [17]): 6.25 mg/L (≈ 14.5 µM); MIC (Klebsiella pneumoniae [18]): 6.25 mg/L (≈ 14.5 µM); diameter of the inhibition zone (DIZ) (Escherichia coli [24]): 25.5 mm; MBC (Streptococcus pyogenes [25]): 12.5 mg/L (≈ 29.1 µM); MIC (Escherichia coli [27]): 6.5 mg/L (≈ 15.1 µM)
6.25 mg/L (≈ 17.7 µM) | 6.25 mg/L (≈ 17.7 µM) | 6.25 mg/L (≈ 17.7 µM) | 6.25 mg/L (≈ 17.7 µM) | COC1=CC(=O)C[C@@H](C)[C@]12Oc1c(Cl)c(OC)cc(OC)c1C2=O [GRISEOFULVIN] | 2 | – | – | 12.5 mg/L (≈ 35.4 µM) | – | – | – | 30 mm | 2 | 12.5 mg/L (≈ 35.4 µM) | 12.5 mg/L (≈ 35.4 µM) | 20 mm | 27 mm | 2 | 24 mm | 12.5 mg/L (≈ 35.4 µM) | Ratio [8]: 2
